This is one part of a sample in which hits are shown more often than they occur.
Lmaj promast – reduces viability of Leishmania major promastigotes; resazurin fluorescence viability; hit rate 9% among 200,000; AID 1063; inhibition, % at 10 µM; in the data active = inhibition above about 50%;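 also: promastigotes grown with compound for 44 hours at 28 °C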
T cruzi inh – T. cruzi replication inhibition; T. cruzi beta-gal in NIH3T3, luminescence, 90 h; inhibition, % (no concentration beside the values); hit rate 1.4% among 300,000;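 active = mean inhibition across valid replicates above about 55%, limit read from the data; inconclusive = mean below that limit but half or more replicates reach it; inactive = mean below it, under half of replicates reach it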;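 also: signal also drops with host cell toxicity which is not excluded here; 0% = plate median of DMSO wells and 100% = zero luminescence signal; higher percent means less beta-gal luminescence so fewer parasites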
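System: mouse NIH/3T3 fibroblasts infected with β-gal-expressing T. cruzi Tulahuen C4 / Input: NIH/3T3 cells, 5,000 per well / Buffer or medium: Low-serum DMEM with 2% FBS / Probe or stimulus: 5000 reporter trypomastigotes per well / Schedule: ≥90 h infection period, 3 h prior cell attachment / Measured by: GalScreen luminescence, 60 min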
HSF1 inh – HSF1 inhibition; NIH3T3-HGL HSE-luciferase, MG132-induced, luminescence 8 h; hits give low values; activity change, negative = inhibition, % at 7.5 µM (by protocol); hit rate 0.77% among 300,000; AID 2098;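 active = more than half of replicate wells show activity change below -50%, luminescence cut by over half; inconclusive = some wells, but at most half, below -50%; inactive = no replicate well below -50%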;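 also: luciferase reports HSF-1 transcriptional activity via heat shock element; 0% = median of DMSO wells and -100% = zero luminescence signal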
HSF1 activator – increases HSF-1 driven luciferase reporter signal. hit rate 1.7% among 300,000. NIH3T3-HGL HSF-1 luciferase reporter, MG132, 8 h; 100% = twice DMSO control signal. activation, % at 9 µM;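 active = mean replicate activation of at least 50% with a set share of replicates each reaching 50%; inconclusive = only one of those two conditions met; inactive = mean below 50% and too few replicates reaching it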;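 also: 0% = median of the neutral control wells and 100% = twice that signal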
Hsp70 activator – switches on Hsp70 transcription | activation, % at 10 µM | hit rate 0.04% among 200,000 | HeLa Hsp70 promoter luciferase reporter, luminescence; scaled: vehicle 0, proteasome-inhibitor control 100%;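 active = activation above the mean across all tested compounds plus 3 SD, cutoff set per campaign, cut at about 5.5% in these data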;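 also: 100% = MG132 at 30 µM as the positive control and 0% = DMSO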
An asterisk follows results filed as active; ? = inconclusive; · = no result given.

SMILES | Lmaj promast | T cruzi inh | HSF1 inh | HSF1 activator | Hsp70 activator
O=C(Nc1ccncc1)c1cc2ccccc2cc1O | · | 2.8 | 231.8 | 261.4* | ·
CC1CCN(C(=O)CSc2nc3c(cnn3-c3ccc(Cl)cc3)c(=O)[nH]2)CC1 | -4.3 | 3.1 | -85.8* | -89.1 | -0.1
COc1cnc(-c2ccccn2)nc1Oc1ccc(Cl)c2ccccc12 | 100.5* | 37.7 | 3.2 | 12.6 | -0.3
CCN(CC)c1ccc(NC(=O)c2ccccc2F)cc1S(=O)(=O)Nc1ccccc1OC | 99.9* | 44.2 | -4.3 | 22.1 | -0.6
COc1cc(/C=N/NC(=O)C(N)=O)ccc1OCC(=O)N1C(C)CCCC1C (configuration not stated) | -3.6 | 29.0 | -0.1 | 14.0 | 0.2
Cc1ccc(-c2c(C(=O)N/N=C/c3c[nH]c4ccccc34)nnn2-c2nonc2N)cc1 | · | 11.3 | -9.7 | -7.8 | ·
CCOC(=O)CNc1c(-c2ccc(OC)cc2)nc2ccc(Cl)cn12 | 6.2 | 4.7 | 28.9 | 32.8 | 0.1
CCCN1C/C(=C/c2cccc([N+](=O)[O-])c2)C(=O)/C(=C/c2cccc([N+](=O)[O-])c2)C1 | 100.6* | · | · | · | 0.1
NC(=O)c1cc([N+](=O)[O-])cc2c1C=Cc1ccccc1O2 | 90.3* | 46.1 | 4.5 | 11.0 | -0.1
CCOC(=O)c1ccc2ncc(-c3ccccc3)nc2c1 | -4.8 | -11.4 | 32.7 | 62.5* | -0.2
Cc1ccc(-n2nc3c(=O)n(C(C)C(=O)NCc4ccccc4Cl)nc(C)c3c2C)cc1 (configuration not stated) | · | 26.7 | 37.0 | 68.6* | ·
CC(C)CCNC(=O)c1nn(Cc2ccccc2)c(=O)c2ccccc12 | · | 7.9 | -1.4 | -10.1 | ·
CCN1C(=O)[C@@H]2C(C(=O)c3cnccn3)=NN[C@@H]2C1=O | · | -2.6 | -5.5 | -4.0 | ·
COc1ccc2c(c1OC)C(=O)N(c1ccc(C)cc1)C2 | · | 8.0 | -0.6 | -20.3 | ·
Cc1ccc(N2CCN(Cc3ccccc3)CC2=O)c(C)c1 | · | -2.5 | 0.8 | 19.4 | ·
CCN(CC1CCCN(CCc2cccc(OC)c2)C1)C(=O)c1ccc(COC)o1 (configuration not stated) | · | 77.4* | -1.8 | 13.0 | ·
Cn1nnc(NCc2cc(Br)ccc2OCc2cccs2)n1 | 89.3* | 10.2 | 2.4 | 9.2 | -0.3
COc1c(F)c(F)c(C(=O)Nc2ccccc2N2CCN(C(=O)C(C)C)CC2)c(F)c1F | 51.0* | 7.1 | -2.9 | 29.2 | -0.1
Cc1cc(N2CCN(C)CC2)nc2ccc(NC(=O)c3cccnc3Cl)cc12 | 99.4* | 46.9 | -58.9* | -68.4 | -0.2
CCOC(=O)c1cnc2ccc(OCC)cc2c1NCCCN1CCOCC1 | · | 37.9 | -1.3 | 29.3 | ·
N#CCSc1nc(Nc2ccc3c(c2)OCO3)c2ccccc2n1 | 13.6 | 35.3 | -1.1 | 7.7 | -0.2
Cc1ccc(OCc2ccc(Br)cc2)c([N+](=O)[O-])n1 | 0.3 | -1.1 | 29.4 | 77.3* | 1.2
CCN(c1ccccc1)S(=O)(=O)c1cc(C(=O)Oc2ccc3c(C)cc(=O)oc3c2)ccc1C | 67.0* | -4.1 | 8.0 | 7.9 | -0.3
CCOC(=O)CSc1cc(CS(C)(=O)=O)nc(-c2ccccn2)n1 | -4.5 | -9.1 | -61.2* | -69.9 | -0.2
CCOC(=O)C1(Cc2cccc(OC)c2)CCN(Cc2cccc(OC)c2O)CC1 | 72.2* | 6.1 | -0.2 | -8.8 | -0.5
SMILES | Lmaj promast | T cruzi inh | HSF1 inh | HSF1 activator | Hsp70 activator
Cc1cc(/C=N\NC(=O)CC(=O)NC2CCCCC2)c(C)n1-c1ccc(Cl)cc1 | -4.5 | -0.8 | -3.1 | 12.7 | 0.0
O=C(Cc1ccc(F)cc1)Nc1nnc(SCC(=O)NC2CCCC2)s1 | -5.1 | -6.8 | -0.2 | -17.8 | -0.1
COc1ccc(/C=C/CN2CCCC(CCC(=O)NCc3ccc(F)c(F)c3)C2)cc1 (configuration not stated) | 80.7* | 67.9* | · | · | -0.2
Cc1nc2ccc(C(=O)OCc3ccccc3Br)cc2nc1C | 1.1 | 3.4 | 19.4 | 41.7 | 0.9
Cc1ccccc1OCCCCCn1ccnc1 | 100.3* | 66.7* | -5.0 | -2.4 | -0.1
COc1ccc2c(C)nc(Nc3nc(-c4ccccc4)cc(=O)[nH]3)nc2c1 | · | 36.8 | 65.3 | 94.6* | ·
CC(=O)Oc1ccc2c(C)cc(=O)oc2c1 | -5.0 | -14.8 | -3.3 | -5.8 | 0.0
O=C(COc1cccc2cccnc12)N1CCc2ccccc21 | -0.8 | -3.7 | 24.1 | 38.0 | -0.1
Cc1ccc(C(=O)N(CCC2=CCCCC2)c2c(N)n(Cc3ccccc3)c(=O)[nH]c2=O)o1 | · | 3.2 | 4.4 | 0.0 | ·
COc1ccc(OC)c(NC(=O)c2ccccc2N(Cc2ccccc2)S(C)(=O)=O)c1 | 79.8* | 20.9 | 5.2 | 13.7 | -0.2
Oc1c(N=NC(=S)Nc2ccccc2F)c2ccccc2n1Cc1ccccc1F | 95.7* | 88.5* | -0.7 | -8.8 | 0.0
CCCn1c(/C=C/c2ccccc2)nc2ccccc21 | 87.9* | · | · | · | -0.1
COc1cccc(CNCC(O)(c2ccc(Cl)cc2)c2ccc(Cl)cc2)c1 | 65.5* | 25.1 | -3.2 | -26.6 | -0.3
CCC12C(=O)C(CC)(C(c3ccccc3)=C1c1ccccc1)[C@@H]1C(=O)N(c3ccc(C)cc3)C(=O)C12 (some centres not stated) | 40.3 | 57.2* | 7.6 | 43.1 | -0.3
Cc1ccc(/C=N/Nc2nnc(Cl)c3ccccc23)cc1 | 2.1 | -13.2 | 34.1 | 64.6* | -0.2
Cc1ccccc1NC(=O)c1c([N+](=O)[O-])cnn1C | · | -5.2 | -10.9 | -8.2 | ·
CC(C)c1ccc(NC(=O)Cn2cccc2C2=NC(c3ccccc3)CO2)cc1 (configuration not stated) | 86.8* | 6.1 | 4.7 | -2.3 | -0.2
COc1ccc(CN2CCN(S(=O)(=O)c3ccc(C)cc3)CC2)cc1Br | 67.7* | 27.1 | -40.8 | -56.1 | -0.4
CN(C)CCN(C(=O)c1ccc2c(c1)OCCO2)c1nc2cc3c(cc2s1)OCO3 | · | 31.9 | 17.4 | 35.9 | ·
CCOC(=O)N1CCC(n2c(SCC(=O)NCCC3=CCCCC3)nc3ccccc3c2=O)CC1 | 70.3* | 53.2 | 8.1 | 17.9 | -0.2
Cc1oc(-c2cccs2)nc1CN1CC[C@@](O)(c2ccccc2)[C@H]2CCCC[C@@H]21 | 42.3 | 32.1 | -4.1 | -1.6 | -0.3
COC(=O)c1cc(NC(=O)c2cc(-c3ccccc3Cl)oc2C(F)(F)F)ccc1N1CCOCC1 | · | 30.8 | 5.9 | 7.0 | ·
Nc1c(C(=O)NCc2ccccc2)c2nc3ccccc3nc2n1CCCN1CCOCC1 | 40.9 | 24.6 | 4.5 | -19.1 | -0.3
COc1ccc(S(=O)(=O)N2CCC(C(=O)NCc3ccccc3)CC2)cc1OC | -2.6 | -10.2 | 2.9 | -5.3 | -0.2
CCOC(=O)c1c(C)n(C)c2ccc(OC)c(NC(=O)CN3CCSCC3)c12 | -2.3 | -3.9 | -90.7* | -92.8 | -0.2
Cc1cccc(-c2noc(CN(C)C(=O)c3ccc4c(c3)OCO4)n2)c1 | · | 8.6 | 0.1 | 17.2 | ·
O=C(CSc1nnc(NC(=O)C2CC2)s1)NCc1ccco1 | 58.6* | -0.3 | 2.2 | -17.4 | -0.2

Compound activity deposited in PubChem by several laboratories.
